The text below walks through data of article PMC3332339 (European Journal of Clinical Pharmacology, 2012).

Marks after values point to notes of the source that are not given here.

For data set [1], the system named is thrombin (meizothrombin generated from prothrombin by ecarin). Description: Ecarin clotting time. It is filed as in vivo, human.
Data set [2] deals with human α-thrombin. The data set can be described thus: Diluted thrombin time. Format: in vivo. The following applies: for dTT (HEMOCLOT) AUEC0–48, gMean / dTT (HEMOCLOT) ERmax, gMean / dTT (HEMOCLOT) Ebase (baseline effect), gMean: n = 23. The method in brief: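 Healthy-adult crossover (oral prodrug 220 mg alone or after 3 days of s.c. LMWH 40 mg), plasma sampled over 48 h. Plasma diluted in 0.9% NaCl, mixed with normal pooled human plasma, 2 min at 37°C; clotting started with a fixed amount of purified human α-thrombin and time to clot recorded in seconds. Quantitative range 50–500 ng/mL. AUEC0–48 and ERmax; geometric mean ratios with 90% CI.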

The nature of data set [3]: Safety and tolerability. Format: in vivo, human. Particulars: for Tolerability (global assessment): Phase I, healthy subjects. In a few lines:
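Open-label single-center crossover in healthy men and women: oral prodrug 220 mg alone, or after 3 daily s.c. LMWH 40 mg doses. Assessed by adverse events, physical examination, blood pressure, pulse, 12-lead ECG, hematology, clinical chemistry, urinalysis, local tolerability and investigator global assessment. Follow-up on days 1–3, with end-of-study examination within 7 days.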

In data set [4] the test system is factor Xa/IIa. Particulars: cited from earlier work.
Data set [5] is described as follows: Dabigatran plasma pharmacokinetics. It is filed as in vivo, human. Particulars: for AUC(0-inf) / Cmax: both, human, plasma. The method in brief: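 Crossover in healthy adults: 220 mg oral prodrug alone, or 24 h after 3 daily s.c. LMWH 40 mg doses, with 5-day washout. Plasma taken to 48 h post-dose. Free drug: plasma buffered with 0.2 M ammonium formate pH 3.5 plus [13C6] internal standard. Total drug: alkaline cleavage with NaOH, 2 h at 37°C, then HCl. Validated HPLC-MS/MS, calibrated 1.00–400 ng/mL. Geometric mean ratios with 90% CI.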

Data set [6] deals with factor Xa inhibition and thrombin inhibition. The data set can be described thus: Prothrombinase-induced clotting time. Format: in vivo, human. The following applies: for PiCT AUEC0–48, ratio of adjusted test/reference gMean (90% CI) / PiCT ERmax, ratio of adjusted test/reference gMean (90% CI): after enoxaparin vs alone. The method in brief: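 Healthy-adult crossover: oral prodrug 220 mg alone, or 24 h after 3 daily s.c. LMWH 40 mg doses. Platelet-poor plasma incubated with phospholipid/Russell's viper venom activator, 3 min at 37°C; factor Xa added, recalcified with reagent containing 25 mM CaCl2, clotting time read. Daily 142 ng/mL quality-control standard run at start, middle and end. AUEC0–48 and ERmax versus baseline; geometric mean ratios with 90% CI.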

The conditions of data set [7]: pharmacologically equipotent glucuronide; cited from earlier work.
The subject of data set [8] is intrinsic pathway of the coagulation cascade. Description: Activated partial thromboplastin time. The following applies: for aPTT AUEC0–48, gMean / aPTT ERmax, gMean / aPTT Ebase (baseline effect), gMean: n = 23. It is filed as in vivo, human. In a few lines: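 Crossover in healthy adults (18–55 y) with 5-day washout: oral thrombin-inhibitor prodrug 220 mg alone, or 24 h after 3 daily s.c. LMWH 40 mg doses. Plasma sampled over 48 h. Equal volumes of plasma and kaolin–cephalin reagent, 3 min at 37°C with stirring, recalcified with 0.025 M CaCl2, then time to fibrin clot on a coagulometer. Geometric mean test/reference ratios with 90% CI.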

Setting [9] is: enoxaparin pre-treatment before dabigatran etexilate 220 mg.
The mark [10] stands for this setting: dabigatran etexilate 220 mg after enoxaparin vs alone, adjusted gMean ratio.
Where [11] appears, read: dabigatran etexilate dosed 24 h after enoxaparin.
The mark [12] stands for this setting: dabigatran etexilate 220 mg after enoxaparin, n = 21.
The mark [13] stands for this setting: dabigatran etexilate 220 mg alone, n = 23.
Setting [14] is: dabigatran etexilate 220 mg after enoxaparin.
Where [15] appears, read: dabigatran etexilate 220 mg alone.
[16] abbreviates: dabigatran etexilate 220 mg after enoxaparin, n = 23.

For enoxaparin, the “Effect of enoxaparin on ECT” value in data set [1] (setting [9]) was “not meaningfully affected”. Further, the “Effect of enoxaparin on dTT” value in data set [2] (setting [9]) is “not meaningfully affected”. The “Tolerability (global assessment)” value in data set [3] is given as “well tolerated”. Also, the “Subjects with adverse events by actual treatment at onset” value (shortened to “Subjects with adverse events”) in data set [3] (treatment at onset: enoxaparin (four subjects of 23)) came to 17.4%. Also, the “Mean anti-factor Xa/IIa ratio” value in data set [4] was 14.0 ± 3.1.
As to `[H]/N=C(/N)c1ccc(NCc2nc3cc(C(=O)N(CCC(=O)O)c4ccccn4)ccc3n2C)cc1` [dabigatran], the “Ratio of free to total dabigatran gMean AUC0-∞” value in data set [5] (after enoxaparin) is on record as 0.765. Further, in data set [5] (oral), the AUC(0-inf) (commonly the area under the concentration-time curve extrapolated to infinity) turned out to be 592 ng·h/mL and the Cmax – broadly, the maximum level reached in the sampled fluid or tissue – was 78.4 ng/mL. In addition, in data set [5] (po, 220 mg), the total exposure AUC(0-inf) amounted to 700 ng·h/mL and the Cmax amounted to 90.7 ng/mL. Also, the “Ratio of free to total dabigatran gMean AUC0-∞” value in data set [5] (dabigatran alone) was 0.760. In addition, in data set [5] (setting [10]), the “AUC0-∞, ratio test/reference” value is 85% and the “Cmax, ratio test/reference” value came out at 86%. Besides, in data set [6] (setting [11]), the “Increase of PiCT AUEC0–48 compared with dabigatran etexilate alone” value is on record as 64% and the “Increase of PiCT ERmax compared with dabigatran etexilate alone” value is reported as approximately 15%. For the same compound, the “Subjects with adverse events” value in data set [3] (treatment at onset: dabigatran (three subjects of 23)) amounted to 13.0%. For the same compound, in data set [3] (treatment at onset: enoxaparin + dabigatran (three subjects of 23)), the “Subjects with adverse events” value is recorded as 13.0%. Besides, the “Glucuronide share of total dabigatran exposure in plasma” value in data set [7] was “approximately 20%”.
For `CCCCCCOC(=O)NC(=N)c1ccc(NCc2nc3cc(C(=O)N(CCC(=O)OCC)c4ccccn4)ccc3n2C)cc1` [Dabigatran etexilate], in data set [6], the “PiCT AUEC0–48, ratio of adjusted test/reference gMean (90% CI)” value is given as 163.7 (114.3–234.3) % and the “PiCT ERmax, ratio of adjusted test/reference gMean (90% CI)” value is recorded as 115.2 (101.8–130.4) %. For the same compound, in data set [6] (listed as dabigatran etexilate), the “PiCT AUEC0–48, ratio of adjusted test/reference gMean (90% CI)” value amounted to 163.7% and the “PiCT ERmax, ratio of adjusted test/reference gMean (90% CI)” value is listed as 115.2%. Besides, in data set [6] (setting [12]), the “PiCT AUEC0–48, gMean” value was 23.8^c h; the “PiCT ERmax (maximum effect ratio to baseline), gMean” value is given as 2.92^c; the “PiCT Ebase (baseline effect), gMean” value is recorded as 34.7^c s. Further, in data set [6] (setting [13]), the “PiCT AUEC0–48, gMean” value was 14.6 h; the “PiCT ERmax (maximum effect ratio to baseline), gMean” value is listed as 2.53; the “PiCT Ebase (baseline effect), gMean” value amounted to 28.4 s. In addition, the “Increase of PiCT ERmax compared with dabigatran etexilate alone” value in data set [6] (setting [11]) was “approximately 15%”. Besides, in data set [6] (similar in both treatment regimens (alone and 24 h after enoxaparin)), the “PiCT time to peak” value is 3 h. In data set [8] (after enoxaparin vs alone), the “aPTT AUEC0–48, ratio of adjusted test/reference gMean (90% CI)” value is on record as 114.2 (75.1–173.5) % and the “aPTT ERmax, ratio of adjusted test/reference gMean (90% CI)” value is 84.9 (70.3–102.5) %. In data set [8] (setting [14]), the “aPTT AUEC0–48, gMean” value was 6.56 h; the “aPTT ERmax, gMean” value stood at 2.07; the “aPTT Ebase (baseline effect), gMean” value is recorded as 39.3 s. In data set [8] (setting [15]), the “aPTT AUEC0–48, gMean” value was determined as 5.65 h; the “aPTT ERmax, gMean” value is listed as 2.40; the “aPTT Ebase (baseline effect), gMean” value was determined as 39.1 s. In data set [1] (after enoxaparin vs alone), the “ECT AUEC0–48, ratio of adjusted test/reference gMean (90% CI)” value is 99.2 (67.8–145.0) % and the “ECT ERmax, ratio of adjusted test/reference gMean (90% CI)” value is recorded as 91.0 (80.0–103.5) %. For the same compound, the “ECT Ebase (baseline effect), gMean” value in data set [1] (dabigatran etexilate 220 mg after enoxaparin, n = 22) is recorded as 32.6^d s. Moreover, in data set [1] (setting [16]), the “ECT AUEC0–48, gMean” value is on record as 7.30 h and the “ECT ERmax, gMean” value is on record as 2.05. Moreover, in data set [1] (setting [13]), the “ECT AUEC0–48, gMean” value amounted to 7.28 h; the “ECT ERmax, gMean” value amounted to 2.25; the “ECT Ebase (baseline effect), gMean” value came out at 33.1 s. Besides, in data set [2] (after enoxaparin vs alone), the “dTT (HEMOCLOT) AUEC0–48, ratio of adjusted test/reference gMean (90% CI)” value is 88.4 (66.8–116.9) % and the “dTT (HEMOCLOT) ERmax, ratio of adjusted test/reference gMean (90% CI)” value is 95.0 (87.4–103.2) %. For the same compound, in data set [2] (setting [14]), the “dTT (HEMOCLOT) AUEC0–48, gMean” value stood at 3.61 h; the “dTT (HEMOCLOT) ERmax, gMean” value was determined as 1.55; the “dTT (HEMOCLOT) Ebase (baseline effect), gMean” value is recorded as 31.0 s. For the same compound, in data set [2] (setting [15]), the “dTT (HEMOCLOT) AUEC0–48, gMean” value is 4.01 h; the “dTT (HEMOCLOT) ERmax, gMean” value was determined as 1.64; the “dTT (HEMOCLOT) Ebase (baseline effect), gMean” value was determined as 31.7 s. Besides, in data set [3], the “Tolerability (global assessment)” value is on record as “well tolerated”.
